Results taken from ChEMBL document CHEMBL4689842, “EUbOPEN Chemogenomics Library wave 1” (2021).

Test system: Fibroblast
Assay: Multiplex assay against human fibroblast
Assay type: toxicity, cell-based
Summary of the method: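 Hoechst33342, BioTracker Green Microtubule Cytoskeleton Dye, MitoTracker Red and Annexin V Alexa Fluor 680 were added to live cells at seeding, and imaging on a CQ1 microscope at 37°C and 5% CO2 followed compound addition. Gating by CellPathfinder machine learning separated cells into Hoechst high-intensity objects or normal cells, then normal cells into healthy, pyknosed or fragmented nuclei, then pyknosed cells into mitotic or apoptotic. Per cents of healthy-nucleus cells are reported for the tubulin, mitochondrial-mass and membrane-permeability phenotypes.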

[1] = 12 h, 1 µM, compound concentration 1 uM, replicate 1
[2] = 12 h, 1 µM, compound concentration 1 uM, replicate 2
[3] = 12 h, 10 µM, compound concentration 10 uM, replicate 1
[4] = 12 h, 10 µM, compound concentration 10 uM, replicate 2
[5] = 24 h, 1 µM, compound concentration 1 uM, replicate 1
[6] = 24 h, 1 µM, compound concentration 1 uM, replicate 2
[7] = 24 h, 10 µM, compound concentration 10 uM, replicate 1
[8] = 24 h, 10 µM, compound concentration 10 uM, replicate 2

`Cc1nc(N2CC[C@H](O)C2)ncc1-c1cc(C(F)(F)F)cc2[nH]ncc12` was tested, and the “Population Apoptotic (%)” value [1] was 70%, the “Population Fragmented Nuclei (%)” value [1] was 32% and the “Population Healthy Nuclei (%)” value [1] was 49%. For the same compound, the “Population Hoechst High Intensity Objects (%)” value [1] was 12%, the “Population Membrane Permeable-Phenotype (%)” value [1] was 10% and the “Population Mitochondria Different-Phenotype (%)” value [1] was 6%. For the same compound, the “Population Mitotic Cells (%)” value [1] was 29%, the “Population Normal (%)” value [1] was 87% and the “Population Pyknosed Nuclei (%)” value [1] was 18%. For the same compound, the “Population Tubulin-Different-Phenotype (%)” value [1] was 7%, the “Total Cell Count” value [1] was 193 and the “Population Apoptotic (%)” value [2] was 20%. For the same compound, the “Population Fragmented Nuclei (%)” value [2] was 42%, the “Population Healthy Nuclei (%)” value [2] was 33% and the “Population Hoechst High Intensity Objects (%)” value [2] was 40%. For the same compound, the “Population Membrane Permeable-Phenotype (%)” value [2] was 28%, the “Population Mitochondria Different-Phenotype (%)” value [2] was 28% and the “Population Mitotic Cells (%)” value [2] was 80%. The “Population Normal (%)” value [2] was 60%, the “Population Pyknosed Nuclei (%)” value [2] was 23% and the “Population Tubulin-Different-Phenotype (%)” value [2] was 50%. The “Total Cell Count” value [2] was 70, the “Population Apoptotic (%)” value [3] was 66% and the “Population Fragmented Nuclei (%)” value [3] was 24%. The “Population Healthy Nuclei (%)” value [3] was 61%, the “Population Hoechst High Intensity Objects (%)” value [3] was 15% and the “Population Membrane Permeable-Phenotype (%)” value [3] was 3%. For the same compound, the “Population Mitochondria Different-Phenotype (%)” value [3] was 7%, the “Population Mitotic Cells (%)” value [3] was 33% and the “Population Normal (%)” value [3] was 84%. The “Population Pyknosed Nuclei (%)” value [3] was 14%, the “Population Tubulin-Different-Phenotype (%)” value [3] was 4% and the “Total Cell Count” value [3] was 218. The “Population Apoptotic (%)” value [4] was 50%, the “Population Fragmented Nuclei (%)” value [4] was 68% and the “Population Healthy Nuclei (%)” value [4] was 21%. For the same compound, the “Population Hoechst High Intensity Objects (%)” value [4] was 22%, the “Population Membrane Permeable-Phenotype (%)” value [4] was 15% and the “Population Mitochondria Different-Phenotype (%)” value [4] was 15%. The “Population Mitotic Cells (%)” value [4] was 50%, the “Population Normal (%)” value [4] was 77% and the “Population Pyknosed Nuclei (%)” value [4] was 9%. The “Population Tubulin-Different-Phenotype (%)” value [4] was 15%, the “Total Cell Count” value [4] was 79 and the “Population Apoptotic (%)” value [5] was 48%. For the same compound, the “Population Fragmented Nuclei (%)” value [5] was 29%, the “Population Healthy Nuclei (%)” value [5] was 47% and the “Population Hoechst High Intensity Objects (%)” value [5] was 12%. The “Population Membrane Permeable-Phenotype (%)” value [5] was 9%, the “Population Mitochondria Different-Phenotype (%)” value [5] was 9% and the “Population Mitotic Cells (%)” value [5] was 51%. The “Population Normal (%)” value [5] was 87%, the “Population Pyknosed Nuclei (%)” value [5] was 22% and the “Population Tubulin-Different-Phenotype (%)” value [5] was 12%. For the same compound, the “Total Cell Count” value [5] was 183, the “Population Apoptotic (%)” value [6] was 60% and the “Population Fragmented Nuclei (%)” value [6] was 45%. For the same compound, the “Population Healthy Nuclei (%)” value [6] was 30%, the “Population Hoechst High Intensity Objects (%)” value [6] was 35% and the “Population Membrane Permeable-Phenotype (%)” value [6] was 30%. The “Population Mitochondria Different-Phenotype (%)” value [6] was 7%, the “Population Mitotic Cells (%)” value [6] was 40% and the “Population Normal (%)” value [6] was 64%. For the same compound, the “Population Pyknosed Nuclei (%)” value [6] was 23%, the “Population Tubulin-Different-Phenotype (%)” value [6] was 23% and the “Total Cell Count” value [6] was 65. For the same compound, the “Population Apoptotic (%)” value [7] was 65%, the “Population Fragmented Nuclei (%)” value [7] was 22% and the “Population Healthy Nuclei (%)” value [7] was 63%. The “Population Hoechst High Intensity Objects (%)” value [7] was 15%, the “Population Membrane Permeable-Phenotype (%)” value [7] was 7% and the “Population Mitochondria Different-Phenotype (%)” value [7] was 3%. For the same compound, the “Population Mitotic Cells (%)” value [7] was 34%, the “Population Normal (%)” value [7] was 84% and the “Population Pyknosed Nuclei (%)” value [7] was 14%. The “Population Tubulin-Different-Phenotype (%)” value [7] was 3%, the “Total Cell Count” value [7] was 239 and the “Population Apoptotic (%)” value [8] was 83%. For the same compound, the “Population Fragmented Nuclei (%)” value [8] was 67%, the “Population Healthy Nuclei (%)” value [8] was 22% and the “Population Hoechst High Intensity Objects (%)” value [8] was 24%. The “Population Membrane Permeable-Phenotype (%)” value [8] was 38%, the “Population Mitochondria Different-Phenotype (%)” value [8] was 30% and the “Population Mitotic Cells (%)” value [8] was 16%. For the same compound, the “Population Normal (%)” value [8] was 75%, the “Population Pyknosed Nuclei (%)” value [8] was 10% and the “Population Tubulin-Different-Phenotype (%)” value [8] was 46%. For the same compound, the “Total Cell Count” value [8] was 77.

`C=CC(=O)Nc1ccc2[nH]c(=O)n(C3CCN(Cc4ccc(-c5nc6cc[nH]c(=O)c6cc5-c5ccccc5)cc4)CC3)c2c1` [Borussertib] was tested, and the “Population Apoptotic (%)” value [1] was 64%, the “Population Fragmented Nuclei (%)” value [1] was 31% and the “Population Healthy Nuclei (%)” value [1] was 51%. For the same compound, the “Population Hoechst High Intensity Objects (%)” value [1] was 13%, the “Population Membrane Permeable-Phenotype (%)” value [1] was 10% and the “Population Mitochondria Different-Phenotype (%)” value [1] was 5%. For the same compound, the “Population Mitotic Cells (%)” value [1] was 36%, the “Population Normal (%)” value [1] was 86% and the “Population Pyknosed Nuclei (%)” value [1] was 17%. The “Population Tubulin-Different-Phenotype (%)” value [1] was 4%, the “Total Cell Count” value [1] was 169 and the “Population Apoptotic (%)” value [2] was 33%. For the same compound, the “Population Fragmented Nuclei (%)” value [2] was 63%, the “Population Healthy Nuclei (%)” value [2] was 31% and the “Population Hoechst High Intensity Objects (%)” value [2] was 30%. The “Population Membrane Permeable-Phenotype (%)” value [2] was 11%, the “Population Mitochondria Different-Phenotype (%)” value [2] was 0% and the “Population Mitotic Cells (%)” value [2] was 66%. For the same compound, the “Population Normal (%)” value [2] was 69%, the “Population Pyknosed Nuclei (%)” value [2] was 5% and the “Population Tubulin-Different-Phenotype (%)” value [2] was 16%. For the same compound, the “Total Cell Count” value [2] was 83, the “Population Apoptotic (%)” value [3] was 60% and the “Population Fragmented Nuclei (%)” value [3] was 27%. For the same compound, the “Population Healthy Nuclei (%)” value [3] was 56%, the “Population Hoechst High Intensity Objects (%)” value [3] was 15% and the “Population Membrane Permeable-Phenotype (%)” value [3] was 6%. The “Population Mitochondria Different-Phenotype (%)” value [3] was 4%, the “Population Mitotic Cells (%)” value [3] was 39% and the “Population Normal (%)” value [3] was 84%. For the same compound, the “Population Pyknosed Nuclei (%)” value [3] was 16%, the “Population Tubulin-Different-Phenotype (%)” value [3] was 27% and the “Total Cell Count” value [3] was 304. The “Population Apoptotic (%)” value [4] was 44%, the “Population Fragmented Nuclei (%)” value [4] was 64% and the “Population Healthy Nuclei (%)” value [4] was 22%. For the same compound, the “Population Hoechst High Intensity Objects (%)” value [4] was 29%, the “Population Membrane Permeable-Phenotype (%)” value [4] was 25% and the “Population Mitochondria Different-Phenotype (%)” value [4] was 18%. The “Population Mitotic Cells (%)” value [4] was 55%, the “Population Normal (%)” value [4] was 71% and the “Population Pyknosed Nuclei (%)” value [4] was 12%. For the same compound, the “Population Tubulin-Different-Phenotype (%)” value [4] was 68%, the “Total Cell Count” value [4] was 100 and the “Population Apoptotic (%)” value [5] was 66%. The “Population Fragmented Nuclei (%)” value [5] was 29%, the “Population Healthy Nuclei (%)” value [5] was 56% and the “Population Hoechst High Intensity Objects (%)” value [5] was 13%. The “Population Membrane Permeable-Phenotype (%)” value [5] was 4%, the “Population Mitochondria Different-Phenotype (%)” value [5] was 2% and the “Population Mitotic Cells (%)” value [5] was 33%. For the same compound, the “Population Normal (%)” value [5] was 86%, the “Population Pyknosed Nuclei (%)” value [5] was 14% and the “Population Tubulin-Different-Phenotype (%)” value [5] was 6%. For the same compound, the “Total Cell Count” value [5] was 170, the “Population Apoptotic (%)” value [6] was 100% and the “Population Fragmented Nuclei (%)” value [6] was 56%. The “Population Healthy Nuclei (%)” value [6] was 41%, the “Population Hoechst High Intensity Objects (%)” value [6] was 32% and the “Population Membrane Permeable-Phenotype (%)” value [6] was 5%. The “Population Mitochondria Different-Phenotype (%)” value [6] was 10%, the “Population Mitotic Cells (%)” value [6] was 0% and the “Population Normal (%)” value [6] was 67%. The “Population Pyknosed Nuclei (%)” value [6] was 2%, the “Population Tubulin-Different-Phenotype (%)” value [6] was 10% and the “Total Cell Count” value [6] was 68. The “Population Apoptotic (%)” value [7] was 55%, the “Population Fragmented Nuclei (%)” value [7] was 30% and the “Population Healthy Nuclei (%)” value [7] was 56%. For the same compound, the “Population Hoechst High Intensity Objects (%)” value [7] was 23%, the “Population Membrane Permeable-Phenotype (%)” value [7] was 2% and the “Population Mitochondria Different-Phenotype (%)” value [7] was 2%. The “Population Mitotic Cells (%)” value [7] was 44%, the “Population Normal (%)” value [7] was 76% and the “Population Pyknosed Nuclei (%)” value [7] was 13%. For the same compound, the “Population Tubulin-Different-Phenotype (%)” value [7] was 22%, the “Total Cell Count” value [7] was 347 and the “Population Apoptotic (%)” value [8] was 33%. The “Population Fragmented Nuclei (%)” value [8] was 55%, the “Population Healthy Nuclei (%)” value [8] was 39% and the “Population Hoechst High Intensity Objects (%)” value [8] was 40%. The “Population Membrane Permeable-Phenotype (%)” value [8] was 4%, the “Population Mitochondria Different-Phenotype (%)” value [8] was 8% and the “Population Mitotic Cells (%)” value [8] was 66%. The “Population Normal (%)” value [8] was 59%, the “Population Pyknosed Nuclei (%)” value [8] was 5% and the “Population Tubulin-Different-Phenotype (%)” value [8] was 43%. For the same compound, the “Total Cell Count” value [8] was 97.
